Measurements taken from ChEMBL document CHEMBL1156927, “New pterocarpanquinones: synthesis, antineoplasic activity on cultured human malignant cell lines and TNF-alpha modulation in human PBMC cells” (Bioorg Med Chem, 2010).
pIC50: −log10 of the molar value. Active and inactive are the calls of the source. The rule behind the calls is not given here.

Assays:
PBMC [1] = assay: Antiinflammatory activity in human PBMC assessed reduction of LPS-stimulated TNFalpha production at 25 uM after 2 hrs by ELISA; format: functional, cell-based
In short: (§1)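 PBMC at 10⁶ cells/mL stimulated with 2 µg/mL E. coli 055:B5 LPS for 2 h at 37 °C, 5% CO₂, co-incubated with vehicle (0.5% DMSO in RPMI 1640) or compound at several concentrations. TNF-α measured in supernatants. Three experiments, mean ± SEM.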

PBMC [2] = assay: Growth inhibition of phytohemagglutinin-activated human PBMC cells after 24 to 72 hrs by MTT assay; format: cell-based
NCI-H460 = assay: Growth inhibition of human H460 cells after 72 hrs by MTT assay; format: functional, cell-based; conditions: NCI-H460, 72 h
In short: (§2)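 Adherent lung cancer cells allowed to attach 24 h, then exposed to compound. 2 × 10⁴ cells/mL in drug-free or compound-containing medium, 72 h at 37 °C, 5% CO₂. MTT added, 3 h at 37 °C, formazan dissolved in DMSO, absorbance at 490 nm. IC50 from three independent experiments, each concentration in triplicate.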

Raji = assay: Growth inhibition of human Raji cells after 24 to 72 hrs by MTT assay; format: functional, cell-based
In short: (§3)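 Leukemic lines in medium with 50 µM β-mercaptoethanol, 25 mM Hepes pH 7.4, antibiotics and 10% heat-inactivated FCS (Daudi 20% FCS; Lucena-1 kept with 60 nM vincristine to maintain MDR phenotype). Cells exposed to compound for 24, 48 or 72 h. Viability by MTT: 3 h at 37 °C, DMSO solubilisation, absorbance at 490 nm.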

Jurkat = assay: Growth inhibition of human Jurkat cells after 24 to 72 hrs by MTT assay; format: functional, cell-based; in short: as §3
PBMC [3] = assay: Antiinflammatory activity in human PBMC assessed inhibition of LPS-stimulated TNFalpha production at 100 uM after 2 hrs by ELISA; format: functional; in short: as §1
Daudi = assay: Growth inhibition of human Daudi cells after 24 to 72 hrs by MTT assay; format: functional, cell-based; in short: as §3
[4] = Growth inhibition of human GLC4 cells after 72 hrs by MTT assay; format: functional, cell-based; conditions: GLC4, 72 h; in short: as §2
HL-60 = assay: Growth inhibition of human HL60 cells after 72 hrs by MTT assay; format: functional, cell-based; conditions: HL-60, 72 h
In short: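 2 × 10⁴ cells/mL seeded in drug-free medium or medium with a range of compound concentrations, 72 h at 37 °C, 5% CO₂. MTT read-out: 3 h incubation, formazan dissolved in DMSO, A490. IC50 = concentration inhibiting growth by 50%. Mean of three independent experiments, triplicate wells.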

A549 = assay: Growth inhibition of human A549 cells after 72 hrs by MTT assay; format: functional, cell-based; conditions: A549, 72 h; in short: as §2
K562 = assay: Growth inhibition of human K562 cells after 24 to 72 hrs by MTT assay; format: functional, cell-based; in short: as §3
[5] = Growth inhibition of human K562-Lucena 1 cells after 24 to 72 hrs by MTT assay; format: functional; in short: as §3
[6] = Toxicity in LPS-stimulated human PBMC cells assessed as cell viability at 100 uM; format: cell-based

## O=C1C2=C(C(=O)c3ccccc31)[C@H]1Oc3ccccc3[C@H]1CO2 [PTEROCARPANQUINONE]
PBMC [1]
  inhibition: Active
PBMC [2]
  pIC50: < 4.70
NCI-H460
  pIC50: 4.89
Raji
  pIC50: 5.48
Jurkat
  pIC50: 5.17
PBMC [3]
  inhibition at 100 µM: 100%
Daudi
  pIC50: 5.51
[4]
  pIC50: 5.29
HL-60
  pIC50: 5.70
A549
  pIC50: 4.95
K562
  pIC50: 5.78
[5]
  pIC50: 5.56
[6]
  viability at 100 µM: > 70%

## O=C1C2=C(C(=O)c3ccccc31)[C@H]1Oc3ccc(Cl)cc3[C@H]1CO2 (racemic)
HL-60
  pIC50: 5.31
K562
  pIC50: 5.17

## O=C1C2=C(C(=O)c3ccccc31)[C@H]1Oc3ccc(Br)cc3[C@H]1CO2 (racemic)
HL-60
  pIC50: 5.31
K562
  pIC50: 5.24

## COc1cc2c(cc1O)[C@H]1COC3=C(C(=O)c4ccccc4C3=O)[C@H]1O2 (racemic)
K562
  pIC50: 5.66

## O=C1C2=C(OC[C@@H]3c4cc5c(cc4O[C@H]23)OCO5)C(=O)c2c1ccc(O)c2O
HL-60
  pIC50: 5.68
K562
  pIC50: 5.53

## CO[C@@]12[C@H](COC(N)=O)C3=C(C(=O)C(C)=C(N)C3=O)N1C[C@@H]1N[C@@H]12 [MITOMYCIN]
PBMC [2]
  pIC50: 5.39
Daudi
  pIC50: 6.35
K562
  pIC50: 6.33
[5]
  pIC50: 5.56

## O=C1C2=C(C(=O)c3ccccc31)[C@H]1Oc3ccc([N+](=O)[O-])cc3[C@H]1CO2 (racemic)
HL-60
  pIC50: 6.40
K562
  pIC50: 5.46
